High-throughput results from PubChem BioAssay.
Compounds with a hit are over-represented: about 3.5% of the library has one in this group of screens.
MrgX1 PAM: human MrgX1 positive allosteric modulation, primary screen; Q96LB2; MrgX1-HEK293, Fluo-4 calcium flux, FDSS; active compounds read high; B-score at 10 µM; hit rate 0.63% among 310,000;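 active means plate-corrected calcium response at least 3 library SD above typical, normal starting fluorescence, not activating the receptor alone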;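 further: compound read alongside a low EC10 to EC30 dose of BAM8-22 agonist; peak minus trough fluorescence over baseline measured at the second addition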
Target sequence (Q96LB2 whole entry, looked up): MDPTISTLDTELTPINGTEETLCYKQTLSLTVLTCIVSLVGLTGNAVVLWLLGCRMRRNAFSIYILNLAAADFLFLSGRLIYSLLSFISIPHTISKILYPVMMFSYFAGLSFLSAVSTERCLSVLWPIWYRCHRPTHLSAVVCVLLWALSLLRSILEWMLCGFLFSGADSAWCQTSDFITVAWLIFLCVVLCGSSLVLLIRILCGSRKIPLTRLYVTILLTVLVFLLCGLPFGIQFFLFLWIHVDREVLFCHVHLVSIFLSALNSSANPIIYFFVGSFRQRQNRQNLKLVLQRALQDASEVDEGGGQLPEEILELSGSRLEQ
MrgX1 antag: antagonists of human MrgX1 receptor | Q96LB2 | MRGX1-HEK293 calcium flux, Fluo-4, BAM8-22 antagonism; active compounds read low | B-score at 10 µM | hit rate 1.3% among 310,000 | AID 588676;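 active means calcium-response B-score plate-corrected more than 3 library SD below zero, starting fluorescence within 5 deviations, no agonist response on first addition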;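 further: peak minus trough fluorescence over baseline after final BAM8-22 challenge near maximal dose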
RGS4 inh: human RGS4 inhibition; P49798; hit rate 0.45% among 310,000; HEK293 M3R/RGS4 inducible, Fluo-4 calcium flux; active compounds read high; triggered by carbachol at its EC20; B-score at 10 µM;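 active means B-score, a plate-corrected calcium signal, over three deviations above library mean, with baseline fluorescence within five deviations of library mean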;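 further: RGS4 expression induced by doxycycline in cells with stable M3 receptor; B-score is computed from the integrated fluorescence ratio over baseline after carbachol; higher B-score means a larger calcium signal and so more RGS4 inhibition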
Target sequence (P49798 whole entry, looked up): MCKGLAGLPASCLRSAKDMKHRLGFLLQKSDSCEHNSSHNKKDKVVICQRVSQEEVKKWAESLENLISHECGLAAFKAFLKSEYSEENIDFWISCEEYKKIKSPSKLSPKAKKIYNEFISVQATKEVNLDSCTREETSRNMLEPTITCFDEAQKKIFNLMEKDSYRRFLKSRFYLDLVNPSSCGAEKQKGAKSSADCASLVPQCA
MrgX1 ag: agonists of human MrgX1 receptor; AID 588627; hit rate 0.44% among 310,000; MrgX1-HEK293 cells, Fluo-4 calcium fluorescence, agonist mode; active compounds read high; B-score at 10 µM; Q96LB2;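 active means calcium response B-score plate-corrected fluorescence ratio at least 3 library SD, with starting fluorescence B-score inside 5 SD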
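Material – MrgX1-expressing HEK293 cells · Input – 15,000 cells seeded per well · Dosing – compound as first of three additions · Times – overnight seeding, then 1 h dark dye loading · Measured by – kinetic Fluo-4 NW fluorescence of intracellular calcium · Read-out – B-scored fluorescence response ratio · Benchmarks – positive and negative control wells on each plate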
RGS4 pot: potentiators or activators of RGS4; HEK293 M3R/inducible RGS4, carbachol calcium flux Fluo4; active compounds read low; AID 463111; B-score at 10 µM; hit rate 0.92% among 310,000;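 active means B-score of the integrated calcium signal more than 4 SD below the library mean, with starting fluorescence not abnormally high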;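 further: negative B-score means reduced calcium response which marks RGS4 activation or potentiation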
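System – HEK293 FlpIn-TREx cells, stable M3R, doxycycline-inducible RGS4 · Reagent – ECmax carbachol challenge · Times – compound preincubation 20 min at room temperature before agonist · Technique – Fluo4 fluorescence kinetic imaging of calcium · Measure – B score of integrated Fluo4 ratio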
RGS4 block valid: RGS4 inhibitor validation | shares compounds with RGS4 inh | HEK293 M3R/RGS4, carbachol calcium Fluo-4 fluorescence; carbachol added at its EC20; 0 = buffer wells, 100 = carbachol control | calcium response, % at 10 µM | hit rate 65% among 1,700 | AID 492999;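 active means duplicate-averaged calcium response above the buffer-only control mean plus 5 SD of those controls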;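 further: integrated fluorescence ratio F max minus min over baseline F0; higher response in RGS4-induced cells means RGS4 inhibition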
M3R Ca ctr: checks RGS4 inhibitor effects in non-induced HEK293 M3R cells; shares compounds with RGS4 inh; carbachol calcium Fluo-4; submaximal (EC20) carbachol stimulus; buffer wells 0%, carbachol control wells 100%; activity (percent), % at 10 µM; hit rate 20% among 1,900; call rule not given here;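 further: RGS4 induction absent so cells express M3R without RGS4; higher means more calcium signal and flags a non-specific hit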
RGS4 inh ctr2: second counter-screen for RGS4 inhibitors: non-induced cells without carbachol | shares compounds with RGS4 inh | HEK293 M3R/RGS4 non-induced, Fluo-4 calcium, no carbachol; normalised: buffer wells 0%, carbachol wells 100% | calcium response (agonist-mode artifact), % at 10 µM | hit rate 22% among 1,900;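 active means duplicate-averaged calcium rise in uninduced cells above buffer wells' mean plus 5 SD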
The depositor's hits bear a star.

How did O=[N+]([O-])CC(c1ccccc1)c1c[nH]c2ccccc12 (stereo unspecified) do in these assays?
MrgX1 PAM: inactive; MrgX1 antag: inactive; RGS4 inh: inactive; MrgX1 ag: inactive; RGS4 pot: inactive

Results for O=C(Cc1ccsc1)NNC(=O)c1ccc(F)cc1 ?
MrgX1 PAM: inactive; MrgX1 antag: inactive; RGS4 inh: inactive; MrgX1 ag: inactive; RGS4 pot: inactive

Results for Cc1ccc(Cl)cc1NS(=O)(=O)N1CCOCC1 ?
MrgX1 PAM: inactive; MrgX1 antag: inactive; RGS4 inh: inactive; MrgX1 ag: inactive; RGS4 pot: inactive

What do the screens show for `O=[N+]([O-])c1ccc(-c2nn(-c3ccccc3)cc2/C=N/n2c(-c3ccncc3)n[nH]c2=S)cc1`?
MrgX1 PAM: inactive; MrgX1 antag: inactive; RGS4 inh: inactive; MrgX1 ag: inactive; RGS4 pot: inactive; RGS4 block valid: inactive; M3R Ca ctr: inactive; RGS4 inh ctr2: inactive

Results for Cn1c(CCNC(=O)c2ccco2)nc2cc(NC(=O)C3CCCCC3)ccc21 ?
MrgX1 PAM: inactive; MrgX1 antag: inactive; RGS4 inh: inactive; MrgX1 ag: inactive; RGS4 pot: inactive

What do the screens show for `O=C(Cn1cnc2c(nnn2Cc2ccc(F)cc2)c1=O)NCc1ccc(F)cc1`?
MrgX1 PAM: inactive; MrgX1 antag: inactive; RGS4 inh: inactive; MrgX1 ag: inactive; RGS4 pot: inactive

What do the screens show for `CSCCC(NS(=O)(=O)c1cccc(C(F)(F)F)c1)C(=O)N(C)CCOc1ccc(Cl)cc1` (stereo unspecified)?
MrgX1 PAM: inactive; MrgX1 antag: inactive; RGS4 inh: inactive; MrgX1 ag: inactive; RGS4 pot: inactive

How did CC1(C)COC(/C=C/c2ccc([N+](=O)[O-])cc2)=N1 do in these assays?
MrgX1 PAM: inactive; MrgX1 antag: inactive; RGS4 inh: 5.7*; MrgX1 ag: inactive; RGS4 pot: inactive; RGS4 block valid: 8.0%*; M3R Ca ctr: 29%*; RGS4 inh ctr2: inactive

How did Cc1ccc(C(=O)CC(C(=O)O)n2cnc([N+](=O)[O-])n2)cc1 (stereo unspecified) do in these assays?
MrgX1 PAM: inactive; MrgX1 antag: inactive; RGS4 inh: 5.6*; MrgX1 ag: inactive; RGS4 pot: inactive; RGS4 block valid: 14%*; M3R Ca ctr: inactive; RGS4 inh ctr2: inactive

What do the screens show for `CCOC(=O)c1c(C)[nH]c(C(=O)CN2C(=O)NC(C)(c3ccc(C)cc3)C2=O)c1C` (stereo unspecified)?
MrgX1 PAM: inactive; MrgX1 antag: inactive; RGS4 inh: inactive; MrgX1 ag: inactive; RGS4 pot: inactive; RGS4 block valid: inactive; M3R Ca ctr: inactive; RGS4 inh ctr2: 7.5%*

How did CCOc1ccc(OCCN2CCCCC2)cc1 do in these assays?
MrgX1 PAM: inactive; MrgX1 antag: inactive; RGS4 inh: inactive; MrgX1 ag: inactive; RGS4 pot: inactive

What do the screens show for `CC(C(=O)c1ccc(-c2ccccc2)cc1)[n+]1ccccc1` (stereo unspecified)?
MrgX1 PAM: inactive; MrgX1 antag: inactive; RGS4 inh: inactive; MrgX1 ag: inactive; RGS4 pot: inactive

How did CN(Cc1cn(-c2ccccc2)nc1-c1ccc(Cl)cc1)C(=O)CCC(=O)O do in these assays?
MrgX1 PAM: inactive; MrgX1 antag: inactive; RGS4 inh: inactive; MrgX1 ag: inactive; RGS4 pot: inactive

What do the screens show for `Cc1cccc(-n2ccc(=O)c(C(=O)Nc3ccc(S(=O)(=O)Nc4onc(C)c4C)cc3)n2)c1`?
MrgX1 PAM: inactive; MrgX1 antag: inactive; RGS4 inh: 4.7*; MrgX1 ag: inactive; RGS4 pot: inactive; RGS4 block valid: 7.0%*; M3R Ca ctr: inactive; RGS4 inh ctr2: inactive

Results for Cc1ccc(-c2cc(-c3ccc(Cl)cc3)c(C#N)c(N)n2)o1 ?
MrgX1 PAM: inactive; MrgX1 antag: inactive; RGS4 inh: 6.3*; MrgX1 ag: inactive; RGS4 pot: inactive; RGS4 block valid: 5.0%*; M3R Ca ctr: inactive; RGS4 inh ctr2: 12%*

How did O=C(CN1CCN(CC(=O)Nc2cccc(F)c2)CC1)Nc1ccc(-c2ccccc2)cc1 do in these assays?
MrgX1 PAM: inactive; MrgX1 antag: inactive; RGS4 inh: inactive; MrgX1 ag: inactive; RGS4 pot: inactive

Results for O=C(O)c1ccc2c(=O)n3c(nc2c1)/C(=C/c1ccc(Cl)cc1Cl)CC3 ?
MrgX1 PAM: inactive; MrgX1 antag: inactive; RGS4 inh: 19*; MrgX1 ag: inactive; RGS4 pot: inactive; RGS4 block valid: 24%*; M3R Ca ctr: inactive; RGS4 inh ctr2: inactive

What do the screens show for `CCOC(=O)c1ccc(Nc2nnc(C)c3ccccc23)cc1`?
MrgX1 PAM: inactive; MrgX1 antag: inactive; RGS4 inh: inactive; MrgX1 ag: inactive; RGS4 pot: inactive

What do the screens show for `CCOC(=O)[C@@H]1[C@H]2COc3ccccc3[C@@H]2N2C(=O)N(c3ccc(C(F)(F)F)cc3)C(=O)[C@]12C`?
MrgX1 PAM: inactive; MrgX1 antag: inactive; RGS4 inh: inactive; MrgX1 ag: inactive; RGS4 pot: inactive; RGS4 block valid: inactive; M3R Ca ctr: inactive; RGS4 inh ctr2: inactive

How did Cc1[nH]n(-c2ncc(-c3ccccc3)s2)c(=O)c1C(c1ccc(Cl)cc1)C(C#N)C#N (stereo unspecified) do in these assays?
MrgX1 PAM: inactive; MrgX1 antag: -5.3*; RGS4 inh: 14*; MrgX1 ag: inactive; RGS4 pot: inactive; RGS4 block valid: 70%*; M3R Ca ctr: inactive; RGS4 inh ctr2: 52%*

Results for CC12CCC(=O)N1C(C(=O)Nc1nnc(SCc3ccc(F)cc3)s1)CS2 (stereo unspecified) ?
MrgX1 PAM: inactive; MrgX1 antag: inactive; RGS4 inh: inactive; MrgX1 ag: inactive; RGS4 pot: inactive

How did O=C(O)COc1ccc(/C=N/n2c(COc3ccccc3)nc3ccccc3c2=O)cc1 do in these assays?
MrgX1 PAM: inactive; MrgX1 antag: inactive; RGS4 inh: inactive; MrgX1 ag: inactive; RGS4 pot: inactive

Results for N#C/C(=C\c1cc([N+](=O)[O-])ccc1Cl)C(N)=O ?
MrgX1 PAM: inactive; MrgX1 antag: inactive; RGS4 inh: 5.8*; MrgX1 ag: inactive; RGS4 pot: inactive; RGS4 block valid: 12%*; M3R Ca ctr: inactive; RGS4 inh ctr2: 8.5%*
